According to ChEMBL document CHEMBL1147951, “Synthesis and antimicrobial activity of symmetrical two-tailed dendritic tricarboxylato amphiphiles” (2007):
Converted amounts (≈) assume the structure as drawn.

tested on: Candida albicans; assay: Antimicrobial activity against Candida albicans by broth microdilution assay; assay type: functional
Summary of the method: (§1)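 Compounds were dissolved in aqueous triethanolamine (stock pH 8–9) and serially diluted twofold in 1/10-strength BHI broth + 0.2% sucrose. Inocula were adjusted with buffered saline gelatin to McFarland No. 1; for A. niger, spores were scraped from PDA. Plates were incubated at 30 °C and turbidity was scored visually on day 4. MIC, run in triplicate, was the lowest concentration giving a prominent visible decrease in turbidity.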

Q: For CCCCCCCCCCCC(CCCCCCCCCCC)NC(=O)NC(CCC(=O)O)(CCC(=O)O)CCC(=O)O, which MIC is on record?
A: > 10000 µM

Q: For CCCCCCCCN(CCCCCCCC)C(=O)NC(CCC(=O)O)(CCC(=O)O)CCC(=O)O, which MIC is on record?
A: 190 µM (≈ 97.8 µg/mL)

Q: CCCCCCCCCN(CCCCCCCCC)C(=O)NC(CCC(=O)O)(CCC(=O)O)CCC(=O)O was tested. Which MIC did it give?
A: > 12000 µM

Q: For CCCCCCCCCCN(CCCCCCCCCC)C(=O)NC(CCC(=O)O)(CCC(=O)O)CCC(=O)O, which MIC is on record?
A: > 11000 µM

tested on: Klebsiella pneumoniae; assay: Antimicrobial activity against Klebsiella pneumoniae by broth microdilution assay; assay type: functional
Summary of the method: (§2)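 Strains were E. coli strain C (ATCC 13706) and K. pneumoniae ATCC 4352, grown from a single colony in 1/10-strength BHI broth + 0.2% sucrose and adjusted with buffered saline gelatin to McFarland No. 1. Twofold dilution series of compound in triethanolamine/water used doubled medium and inoculum volumes. Plates were incubated at 37 °C and turbidity was scored visually on day 7. MIC, run in triplicate, was the lowest concentration giving a prominent visible turbidity decrease.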

Q: With CCCCCCCCCCCC(CCCCCCCCCCC)NC(=O)NC(CCC(=O)O)(CCC(=O)O)CCC(=O)O as the compound, how does the MIC read?
A: > 10000 µM

Q: Which MIC does the source give for CCCCCCCCN(CCCCCCCC)C(=O)NC(CCC(=O)O)(CCC(=O)O)CCC(=O)O here?
A: > 1100 µM

Q: CCCCCCCCCN(CCCCCCCCC)C(=O)NC(CCC(=O)O)(CCC(=O)O)CCC(=O)O was tested. Which MIC did it give?
A: > 1000 µM

Q: CCCCCCCCCCN(CCCCCCCCCC)C(=O)NC(CCC(=O)O)(CCC(=O)O)CCC(=O)O was tested. Which MIC did it give?
A: > 1000 µM

tested on: Aspergillus niger; assay: Antimicrobial activity against Aspergillus niger by broth microdilution assay; assay type: functional; summary of the method: as §1

Q: With CCCCCCCCCCCC(CCCCCCCCCCC)NC(=O)NC(CCC(=O)O)(CCC(=O)O)CCC(=O)O as the compound, how does the MIC read?
A: 10000 µM (≈ 6130 µg/mL)

Q: How did the MIC turn out when CCCCCCCCN(CCCCCCCC)C(=O)NC(CCC(=O)O)(CCC(=O)O)CCC(=O)O was run?
A: 380 µM (≈ 196 µg/mL)

Q: Which MIC does the source give for CCCCCCCCCN(CCCCCCCCC)C(=O)NC(CCC(=O)O)(CCC(=O)O)CCC(=O)O here?
A: 5800 µM (≈ 3150 µg/mL)

Q: For CCCCCCCCCCN(CCCCCCCCCC)C(=O)NC(CCC(=O)O)(CCC(=O)O)CCC(=O)O, which MIC is on record?
A: 11000 µM (≈ 6280 µg/mL)

tested on: Escherichia coli; assay: Antimicrobial activity against Escherichia coli by broth microdilution assay; assay type: functional; summary of the method: as §2

Q: For CCCCCCCCCCCC(CCCCCCCCCCC)NC(=O)NC(CCC(=O)O)(CCC(=O)O)CCC(=O)O, which MIC is on record?
A: 2500 µM (≈ 1530 µg/mL)

Q: How did the MIC turn out when CCCCCCCCN(CCCCCCCC)C(=O)NC(CCC(=O)O)(CCC(=O)O)CCC(=O)O was run?
A: 760 µM (≈ 391 µg/mL)

Q: With CCCCCCCCCN(CCCCCCCCC)C(=O)NC(CCC(=O)O)(CCC(=O)O)CCC(=O)O as the compound, how does the MIC read?
A: 1400 µM (≈ 760 µg/mL)

Q: For CCCCCCCCCCN(CCCCCCCCCC)C(=O)NC(CCC(=O)O)(CCC(=O)O)CCC(=O)O, which MIC is on record?
A: 2700 µM (≈ 1540 µg/mL)

tested on: Staphylococcus aureus; assay: Antimicrobial activity against Staphylococcus aureus by broth microdilution assay; assay type: functional
Summary of the method: (§3)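 Twofold dilution series of amphiphile (dissolved in aqueous triethanolamine, pH 8–9) in 1/10-strength Brain Heart Infusion Broth with 0.2% sucrose. Inoculum from a single-colony broth culture, diluted with buffered saline gelatin to No. 1 McFarland turbidity. Incubated at 30 °C; turbidity scored visually on day 4. MIC = lowest concentration giving a prominent visible decrease in turbidity; triplicate.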

Q: CCCCCCCCCCCC(CCCCCCCCCCC)NC(=O)NC(CCC(=O)O)(CCC(=O)O)CCC(=O)O was tested. Which MIC did it give?
A: > 10000 µM

Q: With CCCCCCCCN(CCCCCCCC)C(=O)NC(CCC(=O)O)(CCC(=O)O)CCC(=O)O as the compound, how does the MIC read?
A: > 12000 µM

Q: For CCCCCCCCCN(CCCCCCCCC)C(=O)NC(CCC(=O)O)(CCC(=O)O)CCC(=O)O, which MIC is on record?
A: > 12000 µM

Q: How did the MIC turn out when CCCCCCCCCCN(CCCCCCCCCC)C(=O)NC(CCC(=O)O)(CCC(=O)O)CCC(=O)O was run?
A: > 11000 µM

tested on: Staphylococcus aureus; assay: Antimicrobial activity against methicillin-resistant Staphylococcus aureus by broth microdilution assay; assay type: functional; summary of the method: as §3

Q: CCCCCCCCN(CCCCCCCC)C(=O)NC(CCC(=O)O)(CCC(=O)O)CCC(=O)O was tested. Which MIC did it give?
A: 3000 µM (≈ 1540 µg/mL)

Q: How did the MIC turn out when CCCCCCCCCN(CCCCCCCCC)C(=O)NC(CCC(=O)O)(CCC(=O)O)CCC(=O)O was run?
A: 12000 µM (≈ 6510 µg/mL)

Q: Which MIC does the source give for CCCCCCCCCCN(CCCCCCCCCC)C(=O)NC(CCC(=O)O)(CCC(=O)O)CCC(=O)O here?
A: 11000 µM (≈ 6280 µg/mL)

tested on: Micrococcus luteus; assay: Antimicrobial activity against Micrococcus luteus by broth microdilution assay; assay type: functional; summary of the method: as §1

Q: With CCCCCCCCCCCC(CCCCCCCCCCC)NC(=O)NC(CCC(=O)O)(CCC(=O)O)CCC(=O)O as the compound, how does the MIC read?
A: > 10000 µM

Q: How did the MIC turn out when CCCCCCCCN(CCCCCCCC)C(=O)NC(CCC(=O)O)(CCC(=O)O)CCC(=O)O was run?
A: 3000 µM (≈ 1540 µg/mL)

Q: Which MIC does the source give for CCCCCCCCCN(CCCCCCCCC)C(=O)NC(CCC(=O)O)(CCC(=O)O)CCC(=O)O here?
A: 12000 µM (≈ 6510 µg/mL)

Q: Which MIC does the source give for CCCCCCCCCCN(CCCCCCCCCC)C(=O)NC(CCC(=O)O)(CCC(=O)O)CCC(=O)O here?
A: 11000 µM (≈ 6280 µg/mL)

tested on: Cryptococcus neoformans; assay: Antimicrobial activity against Cryptococcus neoformans by broth microdilution assay; assay type: functional; summary of the method: as §1

Q: Which MIC does the source give for CCCCCCCCCCCC(CCCCCCCCCCC)NC(=O)NC(CCC(=O)O)(CCC(=O)O)CCC(=O)O here?
A: 7.2 µM (≈ 4.41 µg/mL)

Q: Which MIC does the source give for CCCCCCCCN(CCCCCCCC)C(=O)NC(CCC(=O)O)(CCC(=O)O)CCC(=O)O here?
A: 550 µM (≈ 283 µg/mL)

Q: How did the MIC turn out when CCCCCCCCCN(CCCCCCCCC)C(=O)NC(CCC(=O)O)(CCC(=O)O)CCC(=O)O was run?
A: 260 µM (≈ 141 µg/mL)

Q: With CCCCCCCCCCN(CCCCCCCCCC)C(=O)NC(CCC(=O)O)(CCC(=O)O)CCC(=O)O as the compound, how does the MIC read?
A: 62 µM (≈ 35.4 µg/mL)

tested on: Mycolicibacterium smegmatis; assay: Antimicrobial activity against Mycobacterium smegmatis by broth microdilution assay; assay type: functional
Summary of the method: (§4)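 Strains were L. plantarum ATCC 14917, precultured in TSB, and M. smegmatis ATCC 607, precultured in Middlebrook 7H9. Inocula were diluted with buffered saline gelatin to McFarland No. 1. Twofold dilutions of compound in aqueous triethanolamine were made in 1/10-strength BHI broth + 0.2% sucrose and mixed with an equal volume of inoculum. Plates were incubated at 30 °C and scored visually for turbidity on day 4. MIC was determined in triplicate.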

Q: For CCCCCCCCCCCC(CCCCCCCCCCC)NC(=O)NC(CCC(=O)O)(CCC(=O)O)CCC(=O)O, which MIC is on record?
A: 640 µM (≈ 392 µg/mL)

Q: CCCCCCCCN(CCCCCCCC)C(=O)NC(CCC(=O)O)(CCC(=O)O)CCC(=O)O was tested. Which MIC did it give?
A: 1500 µM (≈ 772 µg/mL)

Q: Which MIC does the source give for CCCCCCCCCN(CCCCCCCCC)C(=O)NC(CCC(=O)O)(CCC(=O)O)CCC(=O)O here?
A: 1400 µM (≈ 760 µg/mL)

Q: For CCCCCCCCCCN(CCCCCCCCCC)C(=O)NC(CCC(=O)O)(CCC(=O)O)CCC(=O)O, which MIC is on record?
A: 680 µM (≈ 388 µg/mL)

tested on: Lactiplantibacillus plantarum; assay: Antimicrobial activity against Lactobacillus plantarum by broth microdilution assay; assay type: functional; summary of the method: as §4

Q: CCCCCCCCCCCC(CCCCCCCCCCC)NC(=O)NC(CCC(=O)O)(CCC(=O)O)CCC(=O)O was tested. Which MIC did it give?
A: 10000 µM (≈ 6130 µg/mL)

Q: Which MIC does the source give for CCCCCCCCN(CCCCCCCC)C(=O)NC(CCC(=O)O)(CCC(=O)O)CCC(=O)O here?
A: 1500 µM (≈ 772 µg/mL)

Q: With CCCCCCCCCN(CCCCCCCCC)C(=O)NC(CCC(=O)O)(CCC(=O)O)CCC(=O)O as the compound, how does the MIC read?
A: 12000 µM (≈ 6510 µg/mL)

Q: Which MIC does the source give for CCCCCCCCCCN(CCCCCCCCCC)C(=O)NC(CCC(=O)O)(CCC(=O)O)CCC(=O)O here?
A: 11000 µM (≈ 6280 µg/mL)

tested on: Saccharomyces cerevisiae; assay: Antimicrobial activity against Saccharomyces cerevisiae by broth microdilution assay; assay type: functional; summary of the method: as §1

Q: CCCCCCCCCCCC(CCCCCCCCCCC)NC(=O)NC(CCC(=O)O)(CCC(=O)O)CCC(=O)O was tested. Which MIC did it give?
A: 1300 µM (≈ 797 µg/mL)

Q: Which MIC does the source give for CCCCCCCCN(CCCCCCCC)C(=O)NC(CCC(=O)O)(CCC(=O)O)CCC(=O)O here?
A: 380 µM (≈ 196 µg/mL)

Q: How did the MIC turn out when CCCCCCCCCN(CCCCCCCCC)C(=O)NC(CCC(=O)O)(CCC(=O)O)CCC(=O)O was run?
A: 720 µM (≈ 391 µg/mL)

Q: With CCCCCCCCCCN(CCCCCCCCCC)C(=O)NC(CCC(=O)O)(CCC(=O)O)CCC(=O)O as the compound, how does the MIC read?
A: 2700 µM (≈ 1540 µg/mL)
